Hits are enriched below; roughly 3% of the tested compounds scored in any of these assays.
Statin myotox sup: suppression of simvastatin myotoxicity. C2C12 myotubes + simvastatin, ATP luminescence, 48 h; scaled: DMSO 0, geranylgeraniol control 100. rescue of ATP level, % at 7.49 µM. 330,000 tested, 0.78% active. AID 602340;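 active means mean ATP rescue above about 67%, or every replicate alone reaching that limit, limit read from the data, passing the limit was not always enough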;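 further: myotubes were challenged with 10 µM simvastatin during compound exposure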
Cneo AK release: causes C. neoformans cell lysis | adenylate kinase release luminescence, 4 h; normalised: neutral wells 0, clomiphene wells 100 | lysis activity, % at 15 µM | 360,000 tested, 0.2% active;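 active means mean lysis activity across replicates of at least 80%, whatever share of replicates individually reach that level; inactive means mean lysis activity below 80%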
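Signal: Adenylate kinase release luminescence | Assay system: Log-phase Cryptococcus neoformans yeast cells | Input: Cells at 5 × 10^6 per mL | Buffer or medium: Fresh YPD growth medium | Compound: Single dose | Schedule: Static 4 h at 37 °C with compound, 1 h detection | Controls: Clomiphene | Read-out: Luminescence rise reflecting yeast cell lysis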
PGC1a acetyl inh: modulators of PGC1a acetylation. U2OS PGC1a acetylation, AlphaScreen anti-acetyl-lysine; with virally co-expressed GCN5 acetyltransferase. inhibition, % at 15.6 µM. 350,000 tested, 0.17% active;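 active means every replicate shows inhibition of at least 40%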
rRNA inh HTS: inhibits bacterial ribosomal RNA function over humanized ribosomes | GFP signal change (wild-type ribosome), % (no concentration beside the values) | E. coli WT GFP vs humanized-ribosome RFP mutants, fluorescence, 24 h; stronger effect = lower value; DMSO median 0, no signal -100 | 350,000 tested, 1.6% active;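 active means significant combined selectivity score with lowered wild-type GFP, culture density cut under 30%, mutant RFP and density less affected; inactive means any of these conditions unmet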
S100A4 MyoIIA: inhibitors of human S100A4 binding to myosin IIA peptide | 360,000 tested, 0.14% active | inhibition, % at 10.7 µM | P26447 | S100A4/TAMRA-MyoIIA peptide fluorescence polarization;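 active means mean inhibition of at least 70% across replicates, with every replicate also reaching that level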
Target sequence (P26447 whole entry, looked up): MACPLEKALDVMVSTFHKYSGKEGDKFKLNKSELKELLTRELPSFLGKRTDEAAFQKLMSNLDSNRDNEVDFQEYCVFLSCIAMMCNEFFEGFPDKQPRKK
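Material: S100A4 monomer protein | Medium: HEPES pH 7.2 with CaCl2, KCl, NaCl, DTT, Triton | Reagent: Labelled myosin peptide probe, 5 nM | Doses: One dose per compound | Times: 5 min incubation before reading | Benchmarks: Neutral control DMSO, positive control TFP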
SIRT5 inh: sirtuin-5 (human) deacylase inhibition; 330,000 tested, 1.1% active; inhibition, % at 15 µM; Purified SirT5, succinyl-peptide AMC, trypsin-coupled fluorescence; in the data active means inhibition above about 15%
Target sequence (Q9NXA8 whole entry, looked up): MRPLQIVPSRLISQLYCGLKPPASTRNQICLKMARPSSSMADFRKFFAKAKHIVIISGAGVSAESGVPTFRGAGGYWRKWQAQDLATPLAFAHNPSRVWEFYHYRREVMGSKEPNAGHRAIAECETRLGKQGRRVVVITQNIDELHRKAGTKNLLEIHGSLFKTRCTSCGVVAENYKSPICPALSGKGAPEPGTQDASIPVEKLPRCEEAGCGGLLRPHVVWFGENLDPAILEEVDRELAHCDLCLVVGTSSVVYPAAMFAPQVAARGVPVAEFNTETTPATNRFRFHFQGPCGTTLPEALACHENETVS
Each line names hits and unclear results; the compound was inactive in the other large screens; ! = not active in a repeat.

O=C(C[C@@H]1C=C[C@H](NC(=O)C2CCC2)[C@H](CO)O1)NCCCN1CCOCC1	none
COc1ccc2c3c(n(C)c2c1)[C@@H](CO)N(C(=O)c1cccnc1)CC31CCN(S(C)(=O)=O)CC1	none (no result: Statin myotox sup, Cneo AK release, S100A4 MyoIIA, SIRT5 inh)
COCCNC(=O)C[C@H]1CC[C@H](NC(=O)NC2CCCC2)[C@@H](CO)O1	none
COc1ccc(NC(=O)N(C)C[C@H]2Oc3c(NC(=O)c4nc5ccccc5s4)cccc3C(=O)N([C@@H](C)CO)C[C@H]2C)cc1	SIRT5 inh 20!
CC(C)C(=O)Nc1ccc2c(c1)C(=O)N(C)[C@H]1CC[C@@H](CC(=O)NCc3ccc(F)cc3)O[C@H]1CO2	none
O=C(C[C@@H]1CC[C@@H](NC(=O)Cc2cccnc2)[C@H](CO)O1)Nc1ccc(-c2ccccc2)cc1	S100A4 MyoIIA 127 (no result: PGC1a acetyl inh)
COc1cccc(NC(=O)N[C@@H]2CC[C@@H](CC(=O)N3CCOCC3)O[C@H]2CO)c1	none
O=C(CSc1ccc2ccccc2c1)Nc1ccncc1	none
Cn1cnc(S(=O)(=O)N2CC[C@@H]3[C@@H](CO)Nc4ccc(-c5ccccc5F)cc4[C@@H]32)c1	none (no result: S100A4 MyoIIA, SIRT5 inh)
O=C(C[C@H]1CC[C@H]2[C@@H](COC[C@H](O)CN2Cc2ccccc2F)O1)N1CCc2ccccc2C1	none
COCc1nc2ccccc2n1CCCOc1ccccc1	Statin myotox sup 127.4 (no result: rRNA inh HTS, S100A4 MyoIIA, SIRT5 inh)
O=C(Cn1c(=O)n(Cc2ccco2)c(=O)c2c3c(sc21)CCCCC3)c1ccccc1	rRNA inh HTS -19
COC(=O)c1ccc(OCCOCCOc2cccc3ccc(C)nc23)cc1	none (no result: Statin myotox sup, Cneo AK release, PGC1a acetyl inh, rRNA inh HTS)
Cc1ccc(CNC(=O)N[C@@H](Cc2ccccc2)C(=O)O)cc1	SIRT5 inh 17.0 (no result: Statin myotox sup)
O=C(CN1C(=O)NC2(CCCC2)C1=O)Nc1nc(-c2ccc(F)c(F)c2)cs1	none (no result: rRNA inh HTS)
O=C(C[C@H]1C[C@@H]2c3cc(NC(=O)C4CCC4)ccc3O[C@@H]2[C@@H](CO)O1)NCc1ccc(-c2ccccc2)cc1	SIRT5 inh 23.0
CCCCCC(=O)NNC(=S)NC(=O)c1cccc([N+](=O)[O-])c1	none (no result: Statin myotox sup, PGC1a acetyl inh, rRNA inh HTS, S100A4 MyoIIA, SIRT5 inh)
O=C(O)C[C@H]1CC[C@H](NC(=O)Nc2cc(F)ccc2F)[C@@H](CO)O1	none
O=C(CC(=O)c1cc(Cl)ccc1O)c1ccccc1	rRNA inh HTS -27.2
Cc1noc(C)c1NC(=O)N(C)C[C@H]1OCCCC[C@@H](C)Oc2ccc(NS(=O)(=O)c3ccc(Cl)cc3)cc2C(=O)N([C@H](C)CO)C[C@H]1C	none (no result: Statin myotox sup)
O=C(C[C@H]1CC[C@@H]2[C@H](COC[C@@H](O)CN2CCC(F)(F)F)O1)NCc1ccc2c(c1)OCO2	none
CC(C)(C)n1nnnc1C(c1cccnc1)N1CCOCC1 (stereo not drawn)	SIRT5 inh 20
COc1cccc(C=NNC(=O)CCCC(=O)NN=Cc2cccc(OC)c2)c1	none
Cc1noc(C)c1NC(=O)N(C)C[C@H]1OCCCC[C@@H](C)Oc2ccc(NC(=O)CCC(F)(F)F)cc2C(=O)N([C@H](C)CO)C[C@@H]1C	none (no result: Statin myotox sup, SIRT5 inh)
CO[C@H]1CN(C)C(=O)c2cc(NC(=O)NC3CCCCC3)ccc2OC[C@H](C)N(CCc2ccccc2)C[C@@H]1C	SIRT5 inh 25
Cc1ccccc1-c1ccc([C@H]2[C@H](CO)N3CCCCN(C(=O)CN4CCOCC4)C[C@@H]23)cc1	none (no result: Statin myotox sup)
CCCCOc1ccc(C(=O)Oc2cc(C)[nH]c(=O)c2[N+](=O)[O-])cc1	none
C[C@H](CO)N1C[C@H](C)[C@H](CN(C)Cc2ccc(-c3ccccc3)cc2)Oc2cc(C#C[C@@H](C)O)ccc2S1(=O)=O	SIRT5 inh 25.0
C[C@H]1CCCCO[C@H](CN(C)C(=O)Nc2ccc(C(F)(F)F)cc2)[C@@H](C)CN([C@@H](C)CO)C(=O)c2cc(NS(=O)(=O)c3ccccc3)ccc2O1	S100A4 MyoIIA 86 (no result: Statin myotox sup)
COc1cccc(N=Nc2ccc3ccccc3c2O)c1	S100A4 MyoIIA 122 (no result: PGC1a acetyl inh)
O=C(/C=C/c1ccccc1)c1ccc2c(c1)OCO2	rRNA inh HTS -24
Cc1noc(C)c1S(=O)(=O)N(C)C[C@H]1Oc2c(NC(=O)c3nc4ccccc4s3)cccc2C(=O)N([C@H](C)CO)C[C@H]1C	none (no result: Statin myotox sup, Cneo AK release, PGC1a acetyl inh, S100A4 MyoIIA, SIRT5 inh)
COC(=O)c1ccc(C)c(NC(=O)CSc2sc3c(O)cc(=O)[nH]c3c2C#N)c1	SIRT5 inh 19
OC(c1ccc(Cl)cc1)c1nccc2ccccc12 (stereo not drawn)	rRNA inh HTS -21.9
N#C[C@H]1[C@H](c2ccc(-c3ccc(F)cc3)cc2)[C@@H](CO)N1C(=O)Cc1ccccc1	Statin myotox sup 70
Cc1noc(C)c1S(=O)(=O)Nc1ccc2c(c1)C(=O)N([C@H](C)CO)C[C@H](C)[C@@H](CN(C)Cc1ccc(C(F)(F)F)cc1)OCCCC[C@H](C)O2	SIRT5 inh 25 (no result: Statin myotox sup)
CCCCCCN1C[C@@H](n2cc(C3CC3)nn2)[C@H](O)C[C@@H]1c1ccccc1	none
CO[C@@H]1CN(C)C(=O)c2ccc(NC(=O)c3nc4ccccc4s3)cc2OC[C@@H](C)NC[C@@H]1C	none
COC(=O)COc1ccc(S(=O)(=O)N2CCc3ccccc3C2)cc1C	rRNA inh HTS -25.9 (no result: SIRT5 inh)
CCN(CC)S(=O)(=O)c1ccc(/C=C/C(=O)O)cc1	none
COc1ccc(NC(=O)N(C)C[C@H]2OCCCC[C@H](C)Oc3ccc(NS(=O)(=O)c4cccs4)cc3C(=O)N([C@@H](C)CO)C[C@H]2C)cc1	none (no result: Statin myotox sup)
Cc1ccc(S(=O)(=O)NCc2cn3c(C)csc3n2)cc1	none (no result: Cneo AK release, rRNA inh HTS, S100A4 MyoIIA, SIRT5 inh)
CCN1CCN(c2ncc(C(=O)Nc3cc(Cl)ccc3OC)c3ccccc23)CC1	PGC1a acetyl inh 93 (no result: Statin myotox sup, rRNA inh HTS, S100A4 MyoIIA, SIRT5 inh)
CO[C@@H]1CN(C)C(=O)c2cc(NS(=O)(=O)c3cn(C)cn3)ccc2OC[C@@H](C)N(CC2CC2)C[C@H]1C	none
Cc1ccc(S(=O)(=O)N[C@H]2CC[C@@H](CCNC(=O)Nc3ccc(Cl)cc3)O[C@H]2CO)cc1	SIRT5 inh 103
Cc1cccc(-c2cc(N3CCCN(C)CC3)n3nccc3n2)c1	S100A4 MyoIIA 112

Bioassay records: PubChem, Broad Institute
